# Results reported in the EternaBench riboswitch data.
# System: MS2 coat protein
# Experiment: apparent Kd, MS2 coat protein; higher = weaker binding; RNA-MaP array; FMN 200 µM where present
# Outline: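 Two titrations, one without ligand and one with constant ligand, were run with SNAP-549-labelled MS2 coat protein from 0.7 or 1.5 nM, doubling to 3 µM. The targets were designs transcribed by stalled E. coli RNA polymerase on Illumina sequencing-chip clusters, in 100 mM Tris-HCl pH 7.5, 80 mM KCl, 4 mM MgCl2, BSA, DTT, yeast tRNA and Tween-20. The apparent Kd is the median of filtered per-cluster binding-curve fits, with green signal normalised to red-channel RNA signal and control-cluster median Fmax.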
# [1] = designed as: OFF switch for flavin mononucleotide, no ligand
# [2] = ligand present: flavin mononucleotide, designed as: OFF switch for flavin mononucleotide
# [3] = designed as: ON switch for flavin mononucleotide, no ligand
# [4] = ligand present: flavin mononucleotide, designed as: ON switch for flavin mononucleotide
Sequence,apparent Kd [1] [nM],apparent Kd [2] [nM],apparent Kd [3] [nM],apparent Kd [4] [nM]
ACAUGAGGAUCACCCAUGUUUAUUGGGUACUAUACUAUCAGCAAGGAUAUGCAAAUUUUUUUUACGCAGAAGGUGCAGGAACCU,523,334,–,–
AUAGCAUACCGAGGAUAUUCAUAUAAUAAAUAAACAUGAGGAUCACCCAUGUGGCGAAAGCCUAGGGAGAAGGCGGAAUGCUAA,–,–,218,23.3
GCCAUCGCAUGAGGAUAUGGUCACGUUUCGUGACCAGAAGGCAUGUCAAUAGACAUGAGGAUCACCCAUGUAGUUAAGAUGGCA,–,–,680,59.8
GAGGACUGUAAAUUAACUCAAAUACAUGAGGAUCACCCAUGUAAGGAUAUCGUCAGGAAUACUGACGAGAAGGUACAUCAGUCC,14.4,20,–,–
AGUCGGAGCAGAGGAUAUACAUGAGGAUCACCCAUGUAAAUGGAAGAAGACUGGAAACAGUCAAUGUAGAAGGCUGCUCCGACA,121,625,–,–
CGAUAUGAUGCAGGAUAUCUAUCUUGAAUGAGGAGAGAAGGGCAUAGGGAGACAUAAGCCUUAUUACAUGAGGAUCACCCAUGU,12.9,12,–,–
GGACGACUCAUUAACAUGAGGAUCACCCAUGUCAAAAGACAUGAGGAUAUGGAUCCUAAUUGGAUCCAGAAGGCAUGGUCGUCC,–,–,944,51.8
GAAUGUUGAGGAUAUACAUGAGGAUCACCCAUGUGUUAGCAGAGUCUGCCCGUCUUCAGUAGAAGGCAACAUUC,17.2,42.4,–,–
AUUAUACAUGAGGAUCACCCAUGUUUUGGUGGGUCAGGAUAUAAAUUGAAUGAGUUUUAGUUAGAAGGGACAUUUA,–,–,56.5,42.9
GCGUCAUGCAGAGGAUAUUGUUGCGGAUCUCUAUAAGAAGGCUGUACAUGAGGAUCACCCAUGUCACCACAUGAGGGUCACGUG,22.1,41.2,–,–
UUAGCAACAUGAGGAUCACCCAUGUAGGAUAUCGCUAUUGUAAUCAUGAAACAUGAUUACAAUAGCGAGAAGGACAUAUGCUUU,13.9,14.9,–,–
UUAAUAAAGUAAGGAUAUACAUGAGGAUCACUCGUAGAAGGUACUAUACAUGAGGAUCACCCAUGUUCCGGUCAGAAGACUGGA,–,–,1100,778
UAAAGCUCCGAGAAGGUAUGCGUACAUGAGGAUCACCCAUGUCAAAGCAUAAGGAUAUCGUGUGCGUGCGUCGAAUGUAGGAAA,–,–,10.2,5.55
GUAGAGUAAGGAUAUUGUGAAUAGGAUAGAAUGGUUAGAAACAAGAAGGUACAUGAGGAUCACCCAUGUAAUGU,22.1,19.8,–,–
AUAGCCGGGAGGUAAACUCGUGCGGCAGAAGGGUGAUACUGGACAUGAGGAUCACCCAUGUGCACACAGGAUAUGCCCGCGAGC,–,–,159,33.3
UGAGACCUCACAGGAUAUGCUGGACUUUGUCCAGCAGAAGGGUGAAAACAUGAGGAUCACCCAUGUAUGGUCUCCAAAUUUAAG,–,–,191,12.7
UUUACGAAAGUCGAACGAUGUAGCAGAAGGACAUGAGGAUCACCCAUGUCAGCUGUAACAGCCAUGUAGGAUAUGCUACAUCCC,5.24,6.49,–,–
GCGAAGAACGAGAAGGCCACUACAUGAGGAUCACCCAUGUCGUGGAGUAUUGGAGGAUAUCGUUAGGCGUCUCAUGAGGACAUA,5.26,5.69,–,–
GUCAGCUCGUGAGGAUAUACAUGUGCUGGAAACAGCAUUAAAUAAUUCACAUGAGGAUCACCCAUGUAGAAGGCACGAGCUGAU,16.8,33.8,–,–
GCAAGGCAUGUAGGAUAUCGAGCUCAAAGAGCUCGAGAAGGACAUGAGGAUCACCCAUGUGCUCACAGACAGUGAGCGCCAUGC,35.4,114,–,–
AUAGAAGACUAGAAGGACCUAGUUGUAUAUUGUCGAGGUAUAUAAUUAGGUAGGAUAUGGGACAUGAGGAUCACCCAUGUCUUG,–,–,8.27,7.5
GCAAUGUAAGGAUAUUCGGAGUCCUGCCGGGCAGGUAGGUUGGAGAAGGUACAUGAGGAUCACCCAUGUGAGCC,48.6,170,–,–
UCAACCGGCGCCGGUUGAACAUGAGGAUCACCCAUGUACUCCAGAAGGCCGCCCAAGAACGGAGUGGAGGAUAUGGAAGUUCUC,–,–,47.2,30.1
GACAUACAUGAGGAUCACCCAUGUUCAGACGAACAAGGAUAUGUGUGGAAACCAUACUAUACAGAAGGUGUCUGUC,–,–,78.4,36
AUAUAGUCAGGAUAUCGAAGUGUGUGUUGGUUUGUAAUUUACGAGAAGGGACAUGAGGAUCACCCAUGUAGGAA,40.1,34.9,–,–
UGAGCAAGAGGAUAUACAAGGCGACCGUGAGGUCGAGGUUUACAUGAGGAUCACCCAUGUAGAAGGCUUGUUCU,17.2,38.9,–,–
AAAACAUGAGGAUCACCCAUGUAAAGAACGCUUAAUAGAUCUGAGGAUAUACUAGAAUUUACGUAGUAGAAGGCAGUGGGUACA,–,–,31.3,25.3
GGGUACAUGGGAGGAUAUCAUGUAGAUACAUGAGGAUCACCCAUGUCGAUGGAGACAUCGGAGAUUGAGAAGGCCCAUGUACCG,–,–,696,36.1

Sequence,apparent Kd [1] [nM],apparent Kd [2] [nM],apparent Kd [3] [nM],apparent Kd [4] [nM]
AAGGAGUGAGGAUAUGCUGCUCGUCACUUGCGUGAUGAGUAGCAGAAGGCACAUGAGGAUCACCCAUGUAAAGA,44.9,54.5,–,–
CAGUUUUGAGGAUAUCCAUCCUCCUACAUGAGGAUCACCCAUGUUUCCCUCUGGGUUUUCGGAGAAGGCAGUUAUU,326,283,–,–
UAAAAGUGAGGAUAUGCGAAGGCGUCUGAUAGACGAGGCUAGCAGAAGGCACAUGAGGAUCACCCAUGUGGGAU,89.7,152,–,–
GAUCUCGUCUAGAAGGUGUAAUAUAUAGUAGUACAAGGAUAUAGACAUGAGGAUCACCCAUGUCGUGCCUGGGCUCAUCUUAAA,5.92,7.64,–,–
CCAUGUUAGCAGGAUAUGCCAUUAUUCCUUUACGCAGAAGGGCUUACAUGAGGAUCACCCAUGUAACAUUUCAU,13.4,29.5,–,–
AGUUUUGUACAUGAGGAUCACCCAUGUUAAUAUGUGGUAGUCAGAAGGCAUUGUUAGAGUUUAAAUGAGGAUAUGAAUAUUCAG,–,–,72.8,33
UCGUAUAUACAAGGAUAUCAAUUAUUGCUAAAUACAACAUGAGGAUCACCCAUGUAACUAUGGAGUGAGAAGGUGUAAUGACUU,–,–,740,603
AUUAUUGACAUAGGAUAUUGUUACAUGAGGAUCACCCAUGUUAUUUGGGAAUUAGGAAUAUUUUACAAGAAGGAUGUUGUUACA,–,–,106,72.5
UGUUAUUAGACAGGAUAUUGAAUGUUAAGUAUUAACAUGAGGAUCACCCAUGUAUUUGAUUGGUACAAGAAGGGUCAUGUUUGU,–,–,323,659
AAAAAGUCAGGAUAUACGAAAAAAAAAAAAAAAAAAAAAAAGUAGAAGGGACAUGAGGAUCACCCAUGUGAAAA,74.7,39.3,–,–
AGAUCCGCAGGAUAUGUCAAUUUACACAUGAGGAUCACCCAUGUGCCUUGUGUCAGCUUGAUAGAAGGGCGGACUA,330,575,–,–
UCUCGGAGCAGAGGAUAUUACAUGAGGAUCACCCAUGUAUGAACCAAUAGCUGGAAACAGCAAUGUAAGAAGGCUGCUCCGACA,12.4,169,–,–
AUACUCAUGUAAGGAUAUGCGGCCGUUUCGGCUGCAGAAGGUACUAUAAUACAUGAGGAUCACCCAUGUCUCUCGCAUUGCGAG,–,–,556,61.4
ACGUGACAUGAGGAUCACCCAUGUGAGGAUAUCUGGAUAAUUUUUAUUUUAGAUAUCCAGAGAAGGCACAUGUU,206,173,–,–
CCGUUACAUGAGGAUCACCCAUGUGAGGAUAUCGGGAUGACUGGCAGCGUGCGGGACACGAGAAGGCACUGGGC,55.5,65.1,–,–
GUAGCUAUCGGAGGAUAUUCAUAGCGGAAACGGACAUGAGGAUCACCCAUGUGGCGAAAGCCUUGGGAGAAGGCCGAUAGCUAC,–,–,39.6,8.1
AAUGUCUGAGGAUAUCGAAUAGUGUACAUGAGGAUCACCCAUGUUUUUAUUAGUAUAUUACGAGAAGGCAGUGGAA,17.8,14.8,–,–
UUUACAUGAGGAUCACCCAUGUCUUGAAAGAUUAGUUCUGGUGAGGAUAUACAUGAUAAAGAAUUGUAGAAGGCACUGGGUACA,–,–,113,33.1
GGAUAGGACAGAGGAUAUACGUGCUAGAGAUGCUAGCAAAAUUUCCUCACAUGAGGAUCACCCAUGUAGAAGGCUGUCCUAUCG,15.8,393,–,–
UGUGUGUGGGCAGGAUAUGCAUGAAUAUGUAUGAUGUAGUGUGAUGUAACAUGAGGAUCACCCAUGUAGAAGGGCCGGUGUGUG,99.3,116,–,–
AUAUCUCUAUAAGUUCCAAUACGAACAUGAGGAUCACCCAUGUAGGAUAUGCUAGAAGUAGAGUUGCAGAAGGACAAGUACCUU,7.48,6.75,–,–
ACAAGAGCGGAAGGAUAUUUUACAUGAGGAUCACCCAUGUAAUAAAUGAGGAUCACGGAUGUAGUAAAGAAGGUCCGGAUAAGA,26.1,32.8,–,–
UUUUAACAUGAGGAUCACCCAUGUGAGGAUAUCGAAAUUUAUAUUAAUAUUAAUUUAUCGAGAAGGCACAUUUU,107,133,–,–
AGUAAGAUGCAGAAGGUGUCAGCGAGAGCUGCGACAUGAGGAUCACCCAUGUGUCGGUGACGACACAAGGAUAUGCAUCUUACA,–,–,407,227
GUCAGCUCGUGAGGAUAUACAACACUGCUUGGGCAGUGUAUUAAGAUCACAUGAGGAUCACCCAUGUAGAAGGCACGAGCUGAU,13.9,216,–,–
AUUAUACAUGAGGAUCACCCAUGUAAUUAAUCUAGUAAGAUCUAGGAUAUCAGCUCGAUUAGAGCUGAGAAGGAGAUCACAUGU,–,–,52.9,22.2
GAUUAACAUGAGGAUCACCCAUGUGAGGAUAUGGACUGGCUCACUUUCCGAUUCGGGUCUAGAAGGCGCAUCUU,33.5,33.2,–,–
